Results on two compounds are retold here after ChEMBL document CHEMBL4414566, “Cytotoxicity and Anti-inflammatory Properties of Apigenin-Derived Isolaxifolin” (J Nat Prod, 2019).

The subject of series [1] is MDA-MB-231. Briefly: Antiproliferative activity against human MDA-MB-231 cells assessed as viable cells at 40 uM incubated for 48 hrs by trypan blue dye exclusion test relative to control. To be noted: MDA-MB-231, 48 h, read-out: Activity. The series is classed as functional.
For series [2], the system named is RAW264.7. Briefly: Antiinflammatory activity in mouse RAW264.7 cells assessed as reduction in LPS-induced IL6 production preincubated with LPS for 24 hrs followed by compound addition and measured after 24 hrs by ELISA. In kind it is functional, cell-based. An outline of the steps: (§1)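 Murine RAW 264.7 macrophages, 1 × 10^5/well, 4 h settling, then LPS (1.0 μg/mL) for 24 h. Medium was swapped for test solutions (0.8–3.1 μM or 2.3–9.2 μM), or DXM 254.8 μM as positive control, for another 24 h. Secreted NO was measured by Griess assay; TNF-α and IL-6 by ELISA. Run in triplicate, mean ± SD.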
Background: ELISA stands for enzyme-linked immunosorbent assay.

For series [3], the system named is RAW264.7. Briefly: Antiinflammatory activity in mouse RAW264.7 cells assessed as reduction in LPS-induced TNFalpha production preincubated with LPS for 24 hrs followed by compound addition and measured after 24 hrs by ELISA. The series is classed as functional, cell-based. In outline: as §1
Series [4] relates to RAW264.7. In words: Antiinflammatory activity in mouse RAW264.7 cells assessed as inhibition of LPS-induced NO production measured after 24 hrs by griess reagent based assay. The series is classed as functional, cell-based. In outline:
as §1
On the technique in general: Griess reagent forms a coloured azo dye with nitrite.

The nature of series [5]: Cytotoxicity against mouse RAW264.7 cells assessed as reduction in cell viability incubated for 24 hrs by MTT assay. The series is classed as cell-based. To be noted: read-out: MNCC. An outline of the steps: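 MTT viability assay: RAW 264.7 cells seeded at 2.5 × 10^4 cells/well, cultured 12 h, then given five concentrations from serial dilution (up to 6.2 or 9.2 μM; final DMSO <1%) for 24 h. Viability was calculated relative to untreated blank control; n = 3, mean ± SD.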

In series [6] the test system is MDA-MB-231. In words: Induction of mitochondrial membrane potential loss in human MDA-MB-231 cells incubated for 48 hrs by JC1 staining based flow cytometric analysis. The series is classed as functional, cell-based. An outline of the steps: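 MDA-MB-231 cells in DMEM/10% FBS exposed 48 h to 0, 8.6, 12.4 or 17.3 μM. Harvested cells stained with JC-1 for 15 min in the dark, then analysed by flow cytometry. Excitation 488 nm; green emission read at 525 nm, red at 590 nm. Output given as percent green-to-red fluorescence intensity ratio. Triplicate, mean ± SD.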
A general note: Flow cytometry measures light scatter and fluorescence of single cells or particles in a stream.

Series [7] relates to MDA-MB-231. Briefly: Induction of apoptosis in human MDA-MB-231 cells assessed as increase in nuclear chromatin condensation incubated for 48 hrs by Hoechst 33258 staining based fluorescence microscopic method. The series is classed as functional, cell-based. An outline of the steps:
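MDA-MB-231 cells were grown 24 h and treated with 8.6, 12.4 or 17.3 μM for 48 h. They were then fixed 10 min, washed three times in PBS and stained 5 min with Hoechst 33258. Nuclear condensation was imaged by fluorescence microscopy (excitation 350 nm, emission 460 nm).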

Another series concerns L02. Briefly: Cytotoxicity against human LO2 cells assessed as reduction in cell viability at 23.1 to 185 uM incubated for 48 hrs by methylene blue assay. In kind it is cell-based. To be noted: l02, 48 h. In outline:
(§2)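 MDA-MB-231, MCF-7, HepG2 and LNCaP cells were grown in DMEM; HCT-116 and LO-2 in RPMI-1640; all with 10% FBS at 37 °C, 5% CO2. Cells seeded at 1.5 × 10^5 cells/mL and incubated overnight (~12 h), then exposed to 6.2–30.9 μM or 23.1–185.0 μM (final DMSO <0.1%) for 48 h. Read by methylene blue staining; viability = Abs treated/Abs untreated × 100%, triplicate.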

The test system of series [8] is MCF7. Briefly: Antiproliferative activity against human MCF7 cells assessed as cell viability at 188.7 uM incubated for 48 hrs by methylene blue assay relative to control. As to conditions: MCF7, 48 h, read-out: Activity. In kind it is functional.
Series [9] concerns RAW264.7. Briefly: Antiinflammatory activity against LPS-activated mouse RAW264.7 cells assessed as reduction in TNFalpha mRNA expression preincubated with LPS for 24 hrs followed by compound addition and measured after 24 hrs by qRT-PCR analysis. In kind it is functional, cell-based. In outline:
(§3)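 RAW 264.7 cells (DMEM, 10% FBS, 37 °C, 5% CO2) seeded at 1 × 10^5/well and held 4 h. LPS 1.0 μg/mL was added for 24 h, then medium was replaced with test agent (0.8, 1.6, 3.1 μM or 2.3, 4.6, 9.2 μM) for 24 h. TNF-α and IL-6 transcripts were quantified by real-time qPCR against GAPDH. Triplicates, mean ± SD.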

The test system of series [10] is RAW264.7. Briefly: Antiinflammatory activity against LPS-activated mouse RAW264.7 cells assessed as reduction in IL6 mRNA expression preincubated with LPS for 24 hrs followed by compound addition and measured after 24 hrs by qRT-PCR analysis. The series is classed as functional, cell-based. In outline: as §3
Series [11] relates to MDA-MB-231. Briefly: Antiproliferative activity against human MDA-MB-231 cells assessed as reduction in cell viability at 46.3 uM incubated for 48 hrs by methylene blue assay. In kind it is functional. In outline:
as §2

In series [12] the test system is MCF7. Briefly: Antiproliferative activity against human MCF7 cells assessed as reduction in cell viability at 46.3 uM incubated for 48 hrs by methylene blue assay relative to control. The series is classed as functional. An outline of the steps:
as §2

The test system of another series is HepG2. In words: Antiproliferative activity against human HepG2 cells reduction in cell viability at 46.3 uM incubated for 48 hrs by methylene blue assay relative to control. The series is classed as functional. In outline:
as §2

The next series concerns LNCaP. In words: Antiproliferative activity against human LNCAP cells assessed as reduction in cell viability at 46.3 uM incubated for 48 hrs by methylene blue assay relative to control. In kind it is functional. An outline of the steps:
as §2

The next series has as its system HCT-116. Briefly: Antiproliferative activity against human HCT116 cells assessed as reduction in cell viability at 46.3 uM incubated for 48 hrs by methylene blue assay relative to control. In kind it is functional. In outline: as §2
Series [13] relates to MDA-MB-231. Briefly: Induction of cell cycle arrest in human MDA-MB-231 cells assessed as increase in accumulation of cells at G0/G1 phase incubated for 48 hrs by PI/RNase staining based flow cytometric analysis. In kind it is functional. In outline: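 Cells grown 24 h in DMEM/10% FBS at 37 °C, 5% CO2, then exposed 48 h to 8.6, 12.4 or 17.3 μM. Pelleted, fixed in 75% ethanol at −20 °C overnight, stained with PI-containing RNase 15 min in the dark at ambient temperature. About 10 000 cells per well analysed by flow cytometry. Triplicate, mean ± SD.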

Series [14] relates to RAW264.7. Briefly: Inhibition of nitric oxide production in mouse RAW264.7 cells measured after 24 hrs by griess reagent based assay. In kind it is functional, cell-based.
Series [15] deals with RAW264.7. In words: Antiinflammatory activity in mouse RAW264.7 cells assessed as inhibition LPS-induced NO production at 254.8 uM measured after 24 hrs by griess reagent based assay. In kind it is functional, cell-based. An outline of the steps: as §1

SMILES strings stand for the structures. Active and inactive are the calls of the source. The calls are words filed in the database; no cut-off is given here.

On to `O=c1cc(-c2ccc(O)cc2)oc2cc(O)cc(O)c12` [APIGENIN], for which the viability at 40 µM in the series with MDA-MB-231 [1] was found to be 45%. For the same compound, the Activity entry was “Dose-dependent effect” in the series with RAW264.7 [2]; “Dose-dependent effect” in the series on RAW264.7 [3]; “Dose-dependent effect” in the series on MDA-MB-231 [7]; “Non-Toxic” with L02; “Dose-dependent effect” in the series on RAW264.7 [9]; “Dose-dependent effect” with RAW264.7 [10]. Besides, the Activity entry in the series with MDA-MB-231 [11], in the series with MCF7 [12], in the series on HepG2, with LNCaP and in the series on HCT-116 was “<=50%” each time. Besides, the inhibition entry in the series with RAW264.7 [4] and with RAW264.7 [14] was “Dose-dependent effect” throughout. The MNTC at 24 h in [5] came to 9.2 µM. Besides, the outcome in the series with MDA-MB-231 [6] and in the series with MDA-MB-231 [13] was Active. In addition, the viability at 188.7 µM in the series on MCF7 [8] worked out at 20%.

In the case of `C[C@@H]1C[C@H]2[C@@H]3CCC4=CC(=O)C=C[C@]4(C)[C@@]3(F)[C@@H](O)C[C@]2(C)[C@@]1(O)C(=O)CO`, the inhibition result in the series with RAW264.7 [15] was “Active”.
